MEKK2wt PB1 HTS: modulators of MEK5 binding to wildtype MEKK2, primary screen, biochemical, multiplex bead flow cytometry, Alexa488-MEK5; AID 1531, 2009; binding response (% of control), % at 10 µM; 1.1% of 290,000 active; Alexa488-MEK5 binding to MEKK2 WT; actives lie on both sides; in the data active = binding response below about 67% or above about 130%
Apaf-1 inh: inhibitors of human Apaf-1 apoptosome, primary screen, biochemical, DEVD-Rh110 fluorescence, uHTS | Apoptotic protease-activating factor 1 (Homo sapiens), O14727 | reconstituted apoptosome caspase-3 activity | inhibition, % at 20 µM | 0.71% of 330,000 active; active = inhibition of at least 40% at 20 µM;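 also: plate controls were DMSO wells for no effect and DEVD-CHO caspase inhibitor wells for full effect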
Target sequence (O14727 whole entry, looked up): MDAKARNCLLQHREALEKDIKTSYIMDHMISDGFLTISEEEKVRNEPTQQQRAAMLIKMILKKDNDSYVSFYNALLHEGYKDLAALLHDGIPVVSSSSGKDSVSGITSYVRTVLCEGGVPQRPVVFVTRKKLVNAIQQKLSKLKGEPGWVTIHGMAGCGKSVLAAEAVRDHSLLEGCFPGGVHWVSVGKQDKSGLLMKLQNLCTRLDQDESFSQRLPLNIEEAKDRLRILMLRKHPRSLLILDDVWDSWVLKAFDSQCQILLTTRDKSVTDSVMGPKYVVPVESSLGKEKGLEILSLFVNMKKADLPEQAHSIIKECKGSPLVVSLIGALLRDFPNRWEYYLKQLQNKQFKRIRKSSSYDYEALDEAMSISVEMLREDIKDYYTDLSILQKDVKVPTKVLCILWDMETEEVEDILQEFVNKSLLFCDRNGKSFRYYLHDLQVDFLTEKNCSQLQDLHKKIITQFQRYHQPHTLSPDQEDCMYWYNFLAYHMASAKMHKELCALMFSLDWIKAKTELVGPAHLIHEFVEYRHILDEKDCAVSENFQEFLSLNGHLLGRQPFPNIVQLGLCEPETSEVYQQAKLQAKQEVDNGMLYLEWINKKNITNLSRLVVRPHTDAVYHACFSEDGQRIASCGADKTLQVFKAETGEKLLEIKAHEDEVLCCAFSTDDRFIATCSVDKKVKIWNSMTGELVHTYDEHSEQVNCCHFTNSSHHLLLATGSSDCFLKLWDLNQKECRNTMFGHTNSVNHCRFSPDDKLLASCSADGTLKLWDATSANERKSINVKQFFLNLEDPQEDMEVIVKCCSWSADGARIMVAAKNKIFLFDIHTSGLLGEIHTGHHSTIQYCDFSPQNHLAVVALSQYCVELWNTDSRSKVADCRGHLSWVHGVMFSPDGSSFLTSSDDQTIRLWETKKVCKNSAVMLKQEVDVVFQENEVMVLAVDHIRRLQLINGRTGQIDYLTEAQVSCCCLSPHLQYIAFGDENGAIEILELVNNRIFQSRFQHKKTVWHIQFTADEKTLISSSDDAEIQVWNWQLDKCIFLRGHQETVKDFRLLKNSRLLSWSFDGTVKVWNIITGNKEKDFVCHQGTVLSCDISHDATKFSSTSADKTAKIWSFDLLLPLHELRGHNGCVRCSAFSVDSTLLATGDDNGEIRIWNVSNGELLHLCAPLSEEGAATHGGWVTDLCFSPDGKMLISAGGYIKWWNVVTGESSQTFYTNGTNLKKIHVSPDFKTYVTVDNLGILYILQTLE
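Material: biochemical Apaf-1 apoptosome reconstitution. Medium: Hepes buffer, pH 7.5. Also added: cytochrome c activation, bis-DEVD rhodamine 110 substrate. Timing: 30 min compound preincubation, 50 min activation, room temperature. Measured by: rhodamine 110 fluorescence at Ex 480/Em 540 nm.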
MEKK3 PB1 HTS: modulators of MEKK3-MEK5 PB1 binding, primary screen, biochemical, wildtype MEKK3, multiplex bead flow cytometry, Alexa488-MEK5 | Mitogen-activated protein kinase kinase kinase 3 (Homo sapiens), Q99759 | bead-based flow cytometry, Alexa488-MEK5 binding to MEKK3; actives lie on both sides; 0 = blocked by unlabeled MEK5, 100 = vehicle | binding response (% of control), % at 10 µM | 1.4% of 290,000 active;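 active = binding response more than 3 SD above or below the average of its plate-row segment, actives on both sides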;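 also: Alexa488 bead fluorescence after subtracting the streptavidin-only scavenger bead signal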
MEKK2mut PB1 HTS: MEK5 binding signal on mutant MEKK2 PB1, primary screen, biochemical, multiplex bead flow cytometry, Alexa488-MEK5; AID 1530, 2009; percent response, % at 10 µM; 0.35% of 290,000 active; Alexa488-MEK5 binding to MEKK2 mutant; in the data active = percent response above about 24%, passing the limit was not always enough
UBC13 polyUb: UBC13 polyubiquitin chain formation inhibitors, primary screen, biochemical, TR-FRET, uHTS; Ubiquitin-conjugating enzyme E2 N (Homo sapiens), P61088; inhibition, % at 20 µM; 0.47% of 330,000 active; in the data active = inhibition above about 45%, passing the limit was not always enough
MEKK2wt confirm: modulators of MEK5 binding to wildtype MEKK2, confirmation, biochemical, single concentration, multiplex bead flow cytometry | shares compounds with MEKK3 PB1 HTS | Alexa488-MEK5 binding to MEKK2 WT; actives lie on both sides | binding response (% of control), % at 10 µM | 2.4% of 5,900 active; in the data active = binding response below about 16% or above about 210%; inactive = in between
MEKK2mut-MEK5: mutant MEKK2 PB1-MEK5 binding signal retest – biochemical, single concentration, multiplex bead flow cytometry, confirmation; shares compounds with MEKK3 PB1 HTS; Alexa488-MEK5 binding to MEKK2 mutant; percent response, % at 10 µM; 2% of 5,900 active; in the data active = percent response mostly above about 71%, no sharp cut-off; inactive = mostly below about 38%;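 also: higher means compound restores mutant binding toward wildtype level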
MEKK3-MEK5 inh: MEKK3 wild-type PB1 binding to MEK5, inhibitors, confirmation, biochemical, bead multiplex flow cytometry, single concentration, wildtype; shares compounds with MEKK3 PB1 HTS; Alexa488-MEK5 binding to MEKK3; active compounds read low; binding response (% of control), % at 10 µM; 1.8% of 5,900 active;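 active = binding response below 72% of control, or above a set upper limit, though filed actives all read lower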;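 also: 100% = DMSO only wells and 0% = binding blocked by excess unlabeled MEK5; lower values mean stronger disruption of MEK5 binding to MEKK3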
Numbers without * were called inactive; nt = no result given; [ ] = another dose, or the depositor's remark. Compounds with a hit are over-represented: about 2.9% of the library has one in this group of screens.

SMILES | MEKK2wt PB1 HTS | Apaf-1 inh | MEKK3 PB1 HTS | MEKK2mut PB1 HTS | UBC13 polyUb | MEKK2wt confirm | MEKK2mut-MEK5 | MEKK3-MEK5 inh
c1ccc(NCc2ccccn2)cc1 | 130 | -6 | 138* | 6 | -6 | 94 | -7 | 96
CCOc1cccc(OCCOCCOc2ccccc2C(C)=O)c1 | 111 | 6 | 193* | 2 | 1 | 95 | 4 | 100
Cc1cccc2[nH]c(CCNC(=O)C3CCC(=O)N(CCc4cccc(F)c4)C3)nc12 (stereo not given) | 100 | -2 | 100 | 1 | 0 | nt | nt | nt
CCc1ccccc1NC(=O)CN(C)C(=O)Cn1ncc(Cl)c(Cl)c1=O | 108 | nt | 133* | 1 | nt | 106 | 0 | 106
CCN1CCc2c(sc(NC(=O)c3cc4ccccc4cc3OC)c2C(N)=O)C1 | 149* | 65* | 104 | 26* | 25 | 131 | 30 | 88
Cc1[nH]nc(N2CCCCC2)c1[N+](=O)[O-] | 91 | -6 | 99 | -3 | 4 | nt | nt | nt
COc1ccc(C(c2nnnn2C2CCCCC2)N2CCN(c3ccc(OC)cc3)CC2)cc1 (stereo not given) | 101 | 14 | 101 | -3 | 0 | nt | nt | nt
CC(=O)c1ccc(Oc2ccc(C(C)=O)cc2)cc1 | 104 | 6 | 104 | 2 | 2 | nt | nt | nt
CCOC(=O)c1sc(NC(=O)Nc2ccc(Cl)cc2)cc1C | 138* | 11 | 115 | 10 | 5 | -2.0*[inhibitor] | 15 | 95
COC1=CC(=O)[C@@]2([C@@H]1O)[C@@H](Cl)C[C@]13C(OC)=C(OC)C(=O)C[C@]21CCN3C | nt | 0 | nt | nt | -12 | nt | nt | nt
O=C(Nc1ccc2c(c1)OCO2)C1CC(=O)N(c2ccc(F)cc2)C1 (stereo not given) | 102 | -5 | 103 | -1 | -1 | nt | nt | nt
CCCn1c(C)cc(C(=O)CSc2nc3nc(C)cc(C)n3n2)c1C | 104 | -2 | 135* | 1 | 0 | 105 | 4 | 99
CS(=O)(=O)NN1C(=O)c2ccccc2NC1c1cc2ccccc2nc1Cl (stereo not given) | 108 | -4 | 132* | 0 | 4 | 83 | -14 | 79
Cn1c(COc2ccc([N+](=O)[O-])cc2)nnc1SCC(=O)NCC1CCCO1 (stereo not given) | 93 | -10 | 101 | 0 | 4 | nt | nt | nt
N#CN1CCC(NS(=O)(=O)c2ccc(C(F)(F)F)cc2)C1 (stereo not given) | nt | 14 | nt | nt | -7 | nt | nt | nt
Clc1ccccc1-c1csc(Nc2cccnc2)n1 | 59 | 4 | 47*[inhibitor] | -40 | 6 | 103 | 5 | 103
O=C(NCc1ccc2c(c1)OCO2)C(C(=O)c1ccccc1)n1cc(Cl)ccc1=O (stereo not given) | 106 | 4 | 132* | 1 | 1 | 101 | -3 | 102
COc1cc(CN2CCC(CO)(Cc3cccc(C(F)(F)F)c3)CC2)ccc1F | 69 | -22 | 42*[inhibitor] | -23 | 28 | 122 | 7 | 102
Cc1cc(-c2nnc3n2N=C(c2ccc(-c4ccccc4)cc2)CS3)n[nH]1 | 88 | 37 | 100 | -3 | 2 | nt | nt | nt
O=C(CN1C(=O)NC(c2ccccc2)(c2ccccc2)C1=O)N1CCOCC1 | nt | -11 | nt | nt | 5 | nt | nt | nt
C/C(CC(=O)NC1CCCC1)=N\NC(=O)Cc1csc(N)n1 | 100 | 0 | 101 | 5 | 8 | nt | nt | nt
CC(C)(C)NC(=O)C(c1ccncc1)N(C(=O)c1csnn1)c1cccc2ccccc12 (stereo not given) | 124 | -2 | 143* | 6 | 6 | 98 | -21 | 98
CNC[C@H](CC1CCCCC1)NC[C@H](CO)NCCc1cccc(C(F)(F)F)c1 | 152* | 10 | 104 | 6 | 38 | 156 | 39 | 109
COc1cc(C(CCN2CCOCC2)c2c(OC)cc(OC)c3c2OC(=O)CC3c2ccc(N(C)C)cc2)cc(OC)c1OC (stereo not given) | 102 | 20 | 99 | 4 | 13 | nt | nt | nt
Cn1c(CNC(=O)c2ccco2)nnc1SCC(=O)Nc1c(F)cc(F)cc1Br | 93 | -3 | 99 | -4 | -10 | nt | nt | nt
SMILES | MEKK2wt PB1 HTS | Apaf-1 inh | MEKK3 PB1 HTS | MEKK2mut PB1 HTS | UBC13 polyUb | MEKK2wt confirm | MEKK2mut-MEK5 | MEKK3-MEK5 inh
Cc1cc(C)cc(OCC(=O)Nc2ccc3c(c2)C(=O)c2ccccc2C3=O)c1 | 104 | 2 | 139* | 0 | -12 | 95 | 0 | 97
NC(=O)c1cc([N+](=O)[O-])c(Cl)cc1NCc1ccccn1 | nt | 4 | nt | nt | -21 | nt | nt | nt
COc1ccc2[nH]cc(CCNC(=O)Cc3ccc(Br)cc3)c2c1 | 109 | 10 | 108 | 4 | 25 | nt | nt | nt
CCc1noc(C)c1C(=O)OCC(=O)Nc1cccc(C)c1 | nt | 1 | nt | nt | 8 | nt | nt | nt
Cn1c(=O)c2c(ncn2CCCc2ccccc2)n(C)c1=O | 96 | 7 | 98 | -1 | 0 | nt | nt | nt
COc1ccc(-n2cccc2/C=C2/NC(=O)N(c3cccc(Cl)c3)C2=O)cc1 | 105 | 5 | 130* | 0 | -1 | 102 | 5 | 101
COCc1c(C(=O)OC)nnn1-c1ccc(C(F)(F)F)cc1[N+](=O)[O-] | 105 | -10 | 101 | 7 | 3 | nt | nt | nt
Cc1ccc(-c2c[n+](CC(=O)Nc3nc(-c4ccc(F)cc4)cs3)c3n2CCC3)cc1 | 226* | 30 | 109 | 76* | 16 | 199 | 76* | 115
Cc1nc2ccc(NC(=O)c3nn(CC(C)C)c(=O)c4ccccc34)cc2s1 | 108 | 17 | 148* | 0 | 16 | 94 | -3 | 98
C#CCOCCOCCOCCNc1nc(N2CCN(C(=O)[C@H]([C@@H](C)CC)n3cc([C@@H](N)CO)nn3)CC2)nc(N2CCN(C(=O)[C@H]([C@@H](C)CC)n3cc([C@@H](N)Cc4ccc(O)cc4)nn3)CC2)n1 | 134* | 2 | 103 | 22 | 8 | 112 | 8 | 100
